For twelve compounds, inhibition and Activity results are on record in ChEMBL document CHEMBL1681765, “Structure-activity relationships of hypervalent organochalcogenanes as inhibitors of cysteine cathepsins V and S” (Bioorg Med Chem, 2011).

Structures are written as SMILES. Some results are limits rather than exact numbers.

For assay [1], the target named is T1, Cathepsin L2 (Homo sapiens) (UniProt O60911).
T1 sequence (whole entry): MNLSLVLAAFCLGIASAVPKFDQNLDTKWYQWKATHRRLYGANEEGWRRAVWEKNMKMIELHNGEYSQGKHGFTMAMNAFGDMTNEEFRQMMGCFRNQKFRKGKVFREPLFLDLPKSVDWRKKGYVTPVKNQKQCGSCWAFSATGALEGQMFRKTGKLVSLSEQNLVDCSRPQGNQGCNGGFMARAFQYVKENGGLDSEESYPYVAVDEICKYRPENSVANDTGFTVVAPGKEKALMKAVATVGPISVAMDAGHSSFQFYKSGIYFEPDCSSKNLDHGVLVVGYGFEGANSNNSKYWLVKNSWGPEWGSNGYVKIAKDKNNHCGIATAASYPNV
Description: Inhibition of Cathepsin V at 1 umol/L for 2 mins by spectrofluorometry. In a few lines: (§1)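 Enzyme pre-incubated with inhibitor (1 µmol L⁻¹) for 2 min at 37 °C in enzyme-specific buffer (cathepsin S: 50 mmol L⁻¹ sodium phosphate pH 6.5, 2.5 mmol L⁻¹ EDTA; cathepsin V: 50 mmol L⁻¹ sodium acetate pH 5.5, 2.5 mmol L⁻¹ EDTA). Then Cbz-Phe-Arg-AMC (1 µmol L⁻¹) added; fluorescence ex 380/em 460 nm. Residual activity as percentage of uninhibited control; triplicate.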

Assay [2] addresses Cathepsin S (Homo sapiens) (UniProt P25774). Description: Inhibition of Cathepsin S at 1 umol/L for 2 mins by spectrofluorometry. In a few lines:
as §1

Assay [3] concerns the target T1, Cathepsin L2 (Homo sapiens). The assay is described as follows: Inhibition of Cathepsin V assessed as second-order inactivation rate constant by spectrofluorometry. The essentials: (§2)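 Continuous assay: substrate Cbz-Phe-Arg-AMC kept 10-fold below KM, with varying inhibitor concentrations, in enzyme-specific buffer (cathepsin S: phosphate pH 6.5, 2.5 mmol L⁻¹ EDTA; cathepsin V: acetate pH 5.5, 2.5 mmol L⁻¹ EDTA). AMC fluorescence ex 380/em 460 nm. Progress curves fit to P = (vz/kobs)[1−exp(−kobs·t)] + d to obtain kobs.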

The target of assay [4] is Cathepsin S (Homo sapiens) (UniProt P25774). Description: Inhibition of Cathepsin S assessed as second-order inactivation rate constant by spectrofluorometry. Set-up: unit not given here. In a few lines:
as §2

Chain of Cathepsin S (Homo sapiens) (P25774 115-331 limits assumed): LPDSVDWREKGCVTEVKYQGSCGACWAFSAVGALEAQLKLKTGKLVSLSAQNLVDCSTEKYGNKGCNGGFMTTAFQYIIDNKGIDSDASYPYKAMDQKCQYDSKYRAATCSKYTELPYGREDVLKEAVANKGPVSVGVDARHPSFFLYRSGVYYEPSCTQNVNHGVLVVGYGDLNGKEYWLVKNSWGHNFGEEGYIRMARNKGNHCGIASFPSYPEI

For the compound `CCCC[Te](Cl)(Cl)c1ccccc1[C@@H](C)OC`, the inhibition (usually how much of the control response was suppressed) in assay [1] was determined as 90%; in assay [2], 85%. For the same compound, the Activity in assay [3] is 2500 mol/L/s; in assay [4], 1800.

On to `CCCC[Se](Cl)(Cl)c1ccccc1[C@@H](C)OC`, for which the Activity stood at 900 mol/L/s in assay [3] and 1200 in assay [4].

With `CCCC[Te](Cl)(Cl)c1ccccc1COC`, the inhibition in assay [1] amounted to 90%; in assay [2], 85%. Besides, the Activity worked out at 11600 mol/L/s in assay [3] and 1300 in assay [4].

For the compound `CCCC[Se](Br)(Br)c1ccccc1[C@H](C)OC`, the Activity was determined as 2200 mol/L/s in assay [3] and 2900 in assay [4].

For `CCCC[Se](Cl)(Cl)c1ccccc1[C@H](C)OC`, the Activity was 1000 mol/L/s in assay [3] and 1500 in assay [4].

With `CCCC[Te](Br)(Br)c1ccccc1COC`, the figures for the inhibition in assay [1] and in assay [2] were 90% and 96%, respectively. Further, the Activity in assay [3] worked out at 26400 mol/L/s; in assay [4] it was 4400.

Regarding `CCCC[Te](Br)(Br)c1ccccc1[C@H](C)OC`, the inhibition in assay [1] is 90%; in assay [2], greater than 90%. Further, the Activity is 7400 mol/L/s in assay [3] and 4900 in assay [4].

For `CCCC[Te](Cl)(Cl)c1ccccc1[C@H](C)OC`, the inhibition came to 90% in assay [1] and 85% in assay [2]. Besides, the figures for the Activity in assay [3] and in assay [4] were 2400 mol/L/s and 1800, respectively.

In the case of `CCCC[Se](Br)(Br)c1ccccc1[C@@H](C)OC`, the Activity in assay [3] was 1000 mol/L/s; in assay [4] it was 2200.

As to `CCCC[Te](Br)(Br)c1ccccc1[C@@H](C)OC`, the inhibition in assay [1] is 90%; in assay [2], greater than 90%. The Activity was found to be 3900 mol/L/s in assay [3] and 2500 in assay [4].

As to `CCCC[Se](Cl)(Cl)c1ccccc1COC`, the Activity stood at 500 mol/L/s in assay [3] and 1500 in assay [4].

Take `CCCC[Se](Br)(Br)c1ccccc1COC`: the Activity in assay [3] was found to be 3400 mol/L/s; in assay [4], 4000.
